Measurements of several laboratories.
Matrix: plasma

SMILES | system | setting | AUC(0-inf) [ng·h/mL]
CC(C)[C@](O)(c1ccc2cc(OC(F)F)c(OC(F)F)cc2c1)c1c[nH]nn1 | female human | oral, 750 mg, single dose | 84600
CCc1nc2c(C)cc(N3CCN(CC(=O)N4CC(O)C4)CC3)cn2c1N(C)c1nc(-c2ccc(F)cc2)c(C#N)s1 | human | oral, 600 mg, single dose, fasted, healthy volunteers | 36600
CC(C)(O)c1ccccc1-c1ccc2[nH]c(/C=C/c3ccc(C(F)(F)F)cc3)nc2c1 | male human | oral, 5 mg, single dose, fasted | 876
COc1ccc([C@@H]2CN(C(=O)[C@@H](O)CO)C[C@@]2(C)[C@@H](C)O)cc1OC1CN(c2ccc(C)cn2)C1 | human | oral, 40 mg, single dose, healthy volunteers | 9000
C[C@@]1(c2cc(NC(=O)c3ccc(C#N)cn3)ccc2F)C=CSC(N)=N1 | human | oral, 3 mg, single dose | 259
CN(C)CCCNC(=O)/C(=C/CCCCC(=O)NO)COc1cccc2ccccc12 | human | intravenous, 312.5 mg/m², single dose | 72600
CC(C)n1cc(C#N)c2cc(-n3cc(C(=O)O)cn3)ccc21 | human | oral, 10 mg, single dose, fasted, healthy volunteers | 1770
COc1ccc(-n2nc(C(N)=O)c3c2C(=O)N(c2ccc(N4CCCCC4=O)cc2)CC3)cc1 | male human | oral, 10 mg, single dose | 1630
CO[C@H]1CC[C@H](N2C(=O)CNc3ncc(-c4ccc(C(C)(C)O)nc4)nc32)CC1 | human | oral, 7.5 mg, patients | 353
O=C(Nc1c(Cl)cncc1Cl)c1ccc(OC(F)F)c(OCC2CC2)c1 | human | oral, 0.25 mg, single dose, fasted | 33.8
Cn1cc(-c2ccc(S(=O)(=O)[C@@H]3C[C@@H](C(=O)NC4(C#N)CC4)N(C(=O)C4(C(F)(F)F)CC4)C3)c(C(F)(F)F)c2)cn1 | human | oral, 3 mg, single dose, fasted, healthy volunteers | 229
CC(C)(Sc1ccncc1-c1ccc(C#N)c2ccccc12)C(=O)O | male human | oral, 40 mg, single dose, fasted, healthy volunteers | 1270
